One block for each compound: values may come before it.
Tests used:
hCCR5 [1] = target: T1, hCCR5 (Homo sapiens, UniProt P51681); assay: Tango β-arrestin recruitment assay in U2OS-CCR5 cells; assay type: cell-based; conditions: for Hill slope (nH): inhibition of CCL3-induced β-arrestin recruitment in U2OS-CCR5; for inhibition at 1 µM: read-out: inhibition at 1 μM (%), β-arrestin recruitment in U2OS-CCR5 by 1 μM compound, in the presence of an EC80 concentration of CCL3, negative = CCL3 stimulation
Procedure, shortened: (§1)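 Tango bla U2OS cells (human CCR2b or CCR5) were trypsinized and seeded at 10 000 cells/well in FreeStyle medium. Agonist mode: CCL2 or CCL3 for 16 h, 37 °C, 5% CO2. Antagonist mode: 30 min room-temperature preincubation with increasing compound (≤0.5% DMSO final), then 16 h with EC80 CCL2 (5 nM, CCR2) or CCL3 (14 nM, CCR5). LiveBLAzer-FRET B/G substrate 2 h; excitation 400 nm, 460/535 nm emission ratio.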

hCCR2 [2] = target: T2, hCCR2 (Homo sapiens, UniProt P41597); assay: [3H]-CCR2-RA-[R] displacement binding assay on U2OS-CCR2b membranes; conditions: for pKi ± SEM: displacement of ∼6 nM [3H]-CCR2-RA-[R] from U2OS cells stably expressing CCR2, 25 °C
T2 sequence (P41597 1-360 isoform P41597-2): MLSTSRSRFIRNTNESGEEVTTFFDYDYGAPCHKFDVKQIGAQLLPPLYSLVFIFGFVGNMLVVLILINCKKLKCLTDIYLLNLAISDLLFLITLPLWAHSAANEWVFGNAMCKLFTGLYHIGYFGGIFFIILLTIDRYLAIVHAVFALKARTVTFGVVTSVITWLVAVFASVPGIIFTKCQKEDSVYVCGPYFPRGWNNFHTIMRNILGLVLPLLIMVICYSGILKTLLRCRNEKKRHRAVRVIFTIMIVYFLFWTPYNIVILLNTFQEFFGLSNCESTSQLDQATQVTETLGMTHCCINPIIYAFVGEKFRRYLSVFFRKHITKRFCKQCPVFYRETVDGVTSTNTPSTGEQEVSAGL
Procedure, shortened: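 U2OS-CCR2b membranes (15–20 μg protein) were incubated with ~6 nM [3H]-CCR2-RA-[R] and at least 6 competitor concentrations. Buffer: 50 mM Tris-HCl, 5 mM MgCl2, 0.1% CHAPS, pH 7.4. Incubation 2 h at 25 °C. Rapid GF/B filtration, ten washes with ice-cold buffer (0.05% CHAPS), scintillation counting. Mean ± SEM of ≥3 experiments in duplicate.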

CCR2 = conditions: read-out: IC50 in CCR2 calcium flux assay; previously reported activity; cited from earlier work
hCCR2 [3] = target: T2, hCCR2; assay: CCL2-stimulated [35S]GTPγS binding assay on U2OS-CCR2 membranes; assay type: biochemical; conditions: for decrease of basal [35S]GTPγS binding levels: 1 μM compound, in absence of CCL2, 0% = basal activity, 100% = 100 nM CCL2
Procedure, shortened: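 U2OS-CCR2b cells are grown in McCoy's 5A with 10% FCS, G418, hygromycin and zeocin, switching to dialyzed FCS before harvest. Membranes are prepared by scraping in PBS, homogenizing in ice-cold 50 mM Tris-HCl, 5 mM MgCl2, pH 7.4, ultracentrifuging (31 000 rpm, 20 min, 4 °C) twice, storing at −80 °C and measuring protein by BCA. Values come from nonlinear regression, ≥3 experiments in duplicate.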

hCCR2 [4] = target: T2, hCCR2; assay: Tango β-arrestin recruitment assay in U2OS-CCR2 cells; assay type: cell-based; conditions: inhibition of CCL2-induced β-arrestin recruitment in U2OS-CCR2
Procedure, shortened: as §1

hCCR5 [5] = target: T1, hCCR5; assay: CCL3-stimulated [35S]GTPγS binding assay on U2OS-CCR5 membranes; assay type: biochemical; conditions: CCL3 alone, U2OS-CCR5, 25 °C
Procedure, shortened: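 Membranes from Tango U2OS cells stably expressing human CCR5 (10 μg, with 0.25 mg/mL saponin) were preincubated 30 min at 25 °C with 5 μM GDP and increasing CCL3. Then 0.3 nM [35S]GTPγS was added for 90 min at 25 °C. Stopped with ice-cold Tris/MgCl2, then GF/B filtration. Nonlinear regression.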

[6] = CCL2 alone, [35S]GTPγS binding, U2OS-CCR2, 25 °C

T1 sequence (P51681 whole entry): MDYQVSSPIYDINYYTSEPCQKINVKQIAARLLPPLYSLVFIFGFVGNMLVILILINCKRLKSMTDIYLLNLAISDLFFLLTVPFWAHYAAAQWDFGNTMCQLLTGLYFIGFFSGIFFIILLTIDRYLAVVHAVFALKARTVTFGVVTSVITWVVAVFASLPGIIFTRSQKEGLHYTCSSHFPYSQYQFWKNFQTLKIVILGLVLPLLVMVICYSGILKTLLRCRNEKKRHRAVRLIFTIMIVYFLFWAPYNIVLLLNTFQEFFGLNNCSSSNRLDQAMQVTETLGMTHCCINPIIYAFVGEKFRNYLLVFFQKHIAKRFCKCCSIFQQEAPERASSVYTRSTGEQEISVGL

Hill slope (nH) (hCCR5 [1]): −2.4
Compound: CC(=O)C1=C(O)C(=O)N(c2ccc(Cl)cc2F)[C@@H]1C1CCCCC1 [CCR2-RA-[R], reference compound]

pKi ± SEM (hCCR2 [2]): 8.76 ± 0.01
Compound: O=c1c(Cc2cccc(Cl)c2)c(C2CC2)[nH]c2ncnn12 [Compound 6, 6-(3-Chlorobenzyl)-5-cyclopropyl[1,2,4]triazolo[1,5-a]pyrimidin-7(4H)-one]
IC50 (CCR2): ~20 nM

pKi ± SEM (hCCR2 [2]): 8.46 ± 0.05
Compound: Cc1nc2[nH]c(C3CC3)c(Cc3cccc(Cl)c3)c(=O)n2n1 [Compound 7, 6-(3-Chlorobenzyl)-5-cyclopropyl-2-methyl[1,2,4]triazolo[1,5-a]pyrimidin-7(4H)-one]

fold decrease in affinity for CCR2 compared to 8 (hCCR2 [2]): 5 fold
Compound: Nc1nc2[nH]c(C3CC3)c(Cc3ccccc3)c(=O)n2n1 [Compound 9, 2-Amino-6-benzyl-5-cyclopropyl[1,2,4]triazolo[1,5-a]pyrimidin-7(4H)-one]

Compound: COc1ccccc1Cc1c(C2CC2)[nH]c2nc(N)nn2c1=O [Compound 12, 2-Amino-5-cyclopropyl-6-(2-methoxybenzyl)[1,2,4]triazolo[1,5-a]pyrimidin-7(4H)-one]
inhibition at 1 µM (hCCR5 [1]): -20%

inhibition at 1 µM (hCCR5 [1]): > 60%
pKi ± SEM (hCCR2 [2]): 8.61 ± 0.03
Compound: Cc1cccc(Cc2c(C3CC3)[nH]c3nc(N)nn3c2=O)c1 [Compound 13, 2-Amino-5-cyclopropyl-6-(3-methylbenzyl)[1,2,4]triazolo[1,5-a]pyrimidin-7(4H)-one]

inhibition at 1 µM (hCCR5 [1]): < 45%
Compound: Nc1nc2[nH]c(C3CC3)c(Cc3cccc(F)c3)c(=O)n2n1 [Compound 14, 2-Amino-5-cyclopropyl-6-(3-fluorobenzyl)[1,2,4]triazolo[1,5-a]pyrimidin-7(4H)-one]

Compound: COc1cccc(Cc2c(C3CC3)[nH]c3nc(N)nn3c2=O)c1 [Compound 17, 2-Amino-5-cyclopropyl-6-(3-methoxybenzyl)[1,2,4]triazolo[1,5-a]pyrimidin-7(4H)-one]
inhibition at 1 µM (hCCR5 [1]): -27%
pKi ± SEM (hCCR2 [2]): 7.89 ± 0.07

Compound: Cc1ccc(Cc2c(C3CC3)[nH]c3nc(N)nn3c2=O)cc1 [Compound 19, 2-Amino-5-cyclopropyl-6-(4-methylbenzyl)[1,2,4]triazolo[1,5-a]pyrimidin-7(4H)-one]
inhibition at 1 µM (hCCR5 [1]): -57%
Ki (hCCR2 [2]): 3 nM
pKi ± SEM (hCCR2 [2]): 8.46 ± 0.03

pKi ± SEM (hCCR2 [2]): 8.39 ± 0.03
Compound: Nc1nc2[nH]c(C3CC3)c(Cc3ccc(F)cc3)c(=O)n2n1 [Compound 20, 2-Amino-5-cyclopropyl-6-(4-fluorobenzyl)[1,2,4]triazolo[1,5-a]pyrimidin-7(4H)-one]

pKi ± SEM (hCCR2 [2]): 8.74 ± 0.05
Compound: Nc1nc2[nH]c(C3CC3)c(Cc3ccc(Cl)cc3)c(=O)n2n1 [Compound 21, 2-Amino-6-(4-chlorobenzyl)-5-cyclopropyl[1,2,4]triazolo[1,5-a]pyrimidin-7(4H)-one]

Compound: COc1ccc(Cc2c(C3CC3)[nH]c3nc(N)nn3c2=O)cc1 [Compound 23, 2-Amino-5-cyclopropyl-6-(4-methoxybenzyl)[1,2,4]triazolo[1,5-a]pyrimidin-7(4H)-one]
inhibition at 1 µM (hCCR5 [1]): -28%

Compound: Cc1[nH]c2nc(N)nn2c(=O)c1Cc1cccc(Cl)c1 [Compound 24, 2-Amino-6-(3-chlorobenzyl)-5-methyl[1,2,4]triazolo[1,5-a]pyrimidin-7(4H)-one]
inhibition at 1 µM (hCCR5 [1]): -35%

inhibition at 1 µM (hCCR5 [1]): > 60%
Ki (hCCR2 [2]): ~4 nM
Compound: CCCc1[nH]c2nc(N)nn2c(=O)c1Cc1cccc(Cl)c1 [Compound 26, 2-Amino-6-(3-chlorobenzyl)-5-propyl[1,2,4]triazolo[1,5-a]pyrimidin-7(4H)-one]

fold increase in CCR5 potency compared to 8 (hCCR5 [1]): 2 fold
Compound: CC(C)c1[nH]c2nc(N)nn2c(=O)c1Cc1cccc(Cl)c1 [Compound 27, 2-Amino-6-(3-chlorobenzyl)-5-isopropyl[1,2,4]triazolo[1,5-a]pyrimidin-7(4H)-one]

inhibition at 1 µM (hCCR5 [1]): > 60%
Ki (hCCR2 [2]): 2 nM
Compound: CCCCc1[nH]c2nc(N)nn2c(=O)c1Cc1cccc(Cl)c1 [Compound 28, 2-Amino-5-butyl-6-(3-chlorobenzyl)[1,2,4]triazolo[1,5-a]pyrimidin-7(4H)-one]

pKi ± SEM (hCCR2 [2]): 8.14 ± 0.03
Compound: CCCCCc1[nH]c2nc(N)nn2c(=O)c1Cc1cccc(Cl)c1 [Compound 30, 2-Amino-6-(3-chlorobenzyl)-5-pentyl[1,2,4]triazolo[1,5-a]pyrimidin-7(4H)-one]

fold increased affinity for CCR2 compared to 30 (hCCR2 [2]): 4.5 fold
Compound: Nc1nc2[nH]c(C3CCCC3)c(Cc3cccc(Cl)c3)c(=O)n2n1 [Compound 31, 2-Amino-6-(3-chlorobenzyl)-5-cyclopentyl[1,2,4]triazolo[1,5-a]pyrimidin-7(4H)-one]

Compound: CCCCCCc1[nH]c2nc(N)nn2c(=O)c1Cc1cccc(Cl)c1 [Compound 32, 2-Amino-6-(3-chlorobenzyl)-5-hexyl[1,2,4]triazolo[1,5-a]pyrimidin-7(4H)-one]
inhibition at 1 µM (hCCR5 [1]): -63%

Compound: Nc1nc2[nH]c(-c3ccccc3)c(Cc3cccc(Cl)c3)c(=O)n2n1 [Compound 34, 2-Amino-6-(3-chlorobenzyl)-5-phenyl[1,2,4]triazolo[1,5-a]pyrimidin-7(4H)-one]
inhibition at 1 µM (hCCR5 [1]): -41%
fold decrease in affinity for CCR2 compared to 8 (hCCR2 [2]): 20 fold

Compound: Cc1ccc(-c2[nH]c3nc(N)nn3c(=O)c2Cc2cccc(Cl)c2)cc1 [Compound 35, 2-Amino-6-(3-chlorobenzyl)-5-(p-tolyl)[1,2,4]triazolo[1,5-a]pyrimidin-7(4H)-one]
inhibition at 1 µM (hCCR5 [1]): -13%
fold decrease in affinity for CCR2 compared to 8 (hCCR2 [2]): 122 fold

Compound: Nc1nc2[nH]c(CCc3ccccc3)c(Cc3cccc(Cl)c3)c(=O)n2n1 [Compound 36, 2-Amino-6-(3-chlorobenzyl)-5-phenethyl[1,2,4]triazolo[1,5-a]pyrimidin-7(4H)-one]
inhibition at 1 µM (hCCR5 [1]): -42%
fold decrease in affinity for CCR2 compared to 8 (hCCR2 [2]): 40 fold

fold increase in CCR5 potency compared to 37 (hCCR5 [1]): ~2 fold
Compound: CC(C)c1[nH]c2nc(N)nn2c(=O)c1Cc1ccc(Cl)c(Cl)c1 [Compound 38, 2-Amino-6-(3,4-dichlorobenzyl)-5-isopropyl[1,2,4]triazolo[1,5-a]pyrimidin-7(4H)-one]

Hill slope (nH) (hCCR5 [1]): −3.7
decrease of basal [35S]GTPγS binding levels (hCCR2 [3]): 7–8%
Hill slope (nH) (hCCR2 [4]): −2.5
Compound: CC(C)c1[nH]c2nc(N)nn2c(=O)c1Cc1cccc(Cl)c1Cl [Compound 39, 2-Amino-6-(2,3-dichlorobenzyl)-5-isopropyl[1,2,4]triazolo[1,5-a]pyrimidin-7(4H)-one]

inhibition at 1 µM (hCCR5 [1]): ≤ 70%
Compound: CC(C)c1[nH]c2nc(N)nn2c(=O)c1Cc1cc(Br)cc(Br)c1 [Compound 42, 2-Amino-6-(3,5-dibromobenzyl)-5-isopropyl[1,2,4]triazolo[1,5-a]pyrimidin 7(4H)-one]

Hill slope (nH) (hCCR5 [1]): −4.4
decrease of basal [35S]GTPγS binding levels (hCCR2 [3]): 7–8%
Hill slope (nH) (hCCR2 [4]): −3.4
Compound: CC(C)c1[nH]c2nc(N)nn2c(=O)c1Cc1ccc(Cl)c(Br)c1 [Compound 43, 2-Amino-6-(3-bromo-4-chloro-benzyl)-5-isopropyl[1,2,4]triazolo[1,5-a]pyrimidin-7(4H)-one]

Hill slope (nH) (hCCR5 [1]): −1.1
Compound: Cc1ccc(-c2ccc3c(c2)C=C(C(=O)Nc2ccc(C[N+](C)(C)C4CCOCC4)cc2)CCC3)cc1.[Cl-] [TAK-779, reference compound]

EC50 (hCCR2 [3]; [6]): 8 nM
Emax ± SEM (%) (hCCR2 [3]; [6]): 107 ± 2%
pEC50 ± SEM (hCCR2 [3]; [6]): 8.10 ± 0.06
Compound: CCL2: human recombinant chemokine, endogenous agonist of CCR2

pEC50 of β-arrestin recruitment (hCCR5 [1]; agonist, U2OS-CCR5): 8.3 ± 0.08
pEC80 of β-arrestin recruitment (hCCR5 [1]; agonist, U2OS-CCR5): 7.9 ± 0.08
EC50 (hCCR5 [1]; read-out: EC50 of β-arrestin recruitment, agonist, U2OS-CCR5): 6 nM
EC50 (hCCR5 [5]): 4 nM
Emax ± SEM (%) (hCCR5 [5]): 108 ± 2%
pEC50 ± SEM (hCCR5 [5]): 8.42 ± 0.06
Compound: CCL3: human recombinant chemokine, endogenous agonist of CCR5

Reference: paper PMC6935887 (Journal of Medicinal Chemistry, 2019)
